The record followed here is ChEMBL document CHEMBL4513216, “Probing the Open Global Health Chemical Diversity Library for Multistage-Active Starting Points for Next-Generation Antimalarials” (ACS Infect Dis, 2020).

The nature of this data set: Toxicity liver stage against HepG2, at 10uM. Conditions: human, HepG2-A16-CD81EGFP cells; read-out: INHIBITION
Also noted: test concentration 10 uM, cell line HepG2-A16-CD81EGFP. It counts as cell-based. A digest of the protocol:
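Uninfected HepG2-A16-CD81EGFP cells, 3 × 10^3 per well, 1536-well, plated on prespotted compound at 10 μM final, parasite-free screening media added to match infected plates; puromycin 10 μM positive, DMSO 0.5% negative; run in parallel with 48 h PbLuc assay at 37 °C, 5% CO2; viability by CellTiter-Glo luminescence, normalized to controls.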
With `CCOc1nc2cnccc2n(CC(=O)NCCc2ccccc2)c1=O`, the cytotoxicity at 10 µM is -6.29%. With `Cn1cnnc1SC1CCc2ccccc2NC1=O` (stereo not given) the figure was -0.373%; with `COCCCN1C(=O)c2ccc(C(=O)NCCc3c[nH]cn3)cc2C1=O`, -3.76%.

In the case of `CC(=O)N1CCC(CSCc2ccco2)CC1`, the cytotoxicity at 10 µM stood at 9.77%.

On to `O=C(O)C1CCCN(C(=O)CCn2ccc3c(Br)cccc32)C1` (stereo not given), for which the cytotoxicity at 10 µM amounted to 10.9%. `Cc1c(C(=O)N2CCN(c3ncccn3)CC2)n(C)c2ccc(Cl)cc12`: the cytotoxicity at 10 µM was determined as 3.99%.

Take `CCn1ncc(CN2CCN(C(=O)Cn3cc(Br)c(C)n3)CC2)c1C`: the cytotoxicity at 10 µM worked out at 0.301%. With `Cn1ccnc1SCC(=O)NCc1ccc2c(c1)CCC(=O)N2` the figure was 7.66%; with `NC(=O)c1cccc(-c2cnc(C3CCCNC3)cn2)c1` (stereo not given), -0.055%. With `CNC(=O)c1cn[nH]c1C1CCCN1c1nc(C)cc(C)n1` (stereo not given) the figure was 2.81%. `CCC(=O)N1CCC(c2nc(C)c3c(n2)N(C)CCC3)CC1`: the cytotoxicity at 10 µM is 4.26%.

`COCCc1ncc(CNC2(c3ccc(Cl)cc3Cl)CC2)cn1`: the cytotoxicity at 10 µM is -15.8%.

Turning to `CN(C)C(=O)CN1CCCC1c1nc(N)ncc1-c1ccc(F)cc1` (stereo not given), the cytotoxicity at 10 µM was -8.94%. Next, `O=C(c1cccs1)N1CCc2c(nc(N3CCCC3)[nH]c2=O)C1`: -16.3%. With `O=S(=O)(Cc1ccccc1)CC(O)Cn1cccn1` (stereo not given) the figure was 3.4%. With `CC(C)Oc1cccc(CNC(=O)NC2(CO)CCCC2)c1` the figure was -57.1%; with `CC(C)c1cc(C(=O)N(c2ccc(F)cn2)C2CCOCC2)nn1C`, -4.65%; with `COCc1nnc(-c2cccc(C(=O)N(C(C)C)C3CCC3)c2)o1`, 1.51%.

On to `COc1ccc(S(=O)(=O)Nc2cccnc2-n2cncn2)c(C)c1`, for which the cytotoxicity at 10 µM amounted to 3.64%. On to `O=C1NCCCCC1NC(=O)N1CCCc2ccccc21` (stereo not given), for which the cytotoxicity at 10 µM was -3.49%. For the compound `CCN1N=C(C(=O)N2CCCC(c3noc(C)n3)C2)CCC1=O` (stereo not given), the cytotoxicity at 10 µM was -12.9%.

`CCN1CCN(c2ccc(F)cc2C(C)NCc2cscn2)CC1` (stereo not given): the cytotoxicity at 10 µM was -10.3%. Next, `CCC(CC)NC(=O)Cn1cc(C(N)=O)c(-c2ccccc2)n1`: -6.87%; `Cc1nnc(NCCc2nc3ccc(F)cc3n2C)c(C#N)c1C`: -0.744%; `O=C(CCC1CCCCC1)NS(=O)(=O)CC1CC1`: -9.69%. With `COc1ccc(NC(=O)C2CC2)cc1OCc1cccnc1` the figure was -50.5%. With `CCNC(=O)CCC(=O)Nc1ccc2nn(C(C)C)cc2c1` the figure was -141%. As for `CN1CCC(C)(CNC(=O)c2ccc(SCc3cccnc3)cc2)CC1`, the cytotoxicity at 10 µM came to 12.4%.

Regarding `COc1cccc(F)c1C(C)NC(=O)NCc1ccnc(C)n1` (stereo not given), the cytotoxicity at 10 µM was -10.9%. In the case of `CN(c1ccc(C#N)cn1)C1CCCN(Cc2noc(C3CC3)n2)C1` (stereo not given), the cytotoxicity at 10 µM was -17.2%. Next, `CC(C)C1CCN(C(=O)NCC(=O)N(C)CC(F)(F)F)CC1`: 20.7%; `CN(C)c1cccc(CNCc2ccc(N3CCOCC3)cc2)c1`: 11.3%; `COc1ccccc1CCN(C)Cc1nc(N)nc(N(C)C)n1`: 6.96%. With `CC(=O)N1CCN(C(=O)CNc2ccc3ncsc3c2)CC1` the figure was -2.01%. Next, `Cc1csc(C2(NCC(O)COc3ccc(F)cc3)CCC2)n1` (stereo not given): 14.9%.

Consider `C[S+]([O-])c1nncn1CC(=O)c1ccc(Cl)c(Cl)c1` (stereo not given), for which the cytotoxicity at 10 µM is -4.34%. Next, `O=C(Nc1nc2c(s1)CCC2)c1cccnc1N1CCOCC1`: 8.5%.

With `CCc1ncnc2c1CCN(S(=O)(=O)CC)CC2`, the cytotoxicity at 10 µM is -105%.

With `Cn1cccc1C(=O)NCc1cn2c(n1)CN(S(=O)(=O)C1CC1)CC2`, the cytotoxicity at 10 µM is -114%. Turning to `CC(C)NC(=O)N1CCc2nc(C(=O)NCc3ccccc3)sc2CC1`, the cytotoxicity at 10 µM is 4.17%. `O=C(c1ccoc1)N1CC[C@@H]2O[C@H](COCc3ccccn3)CC[C@@H]21`: the cytotoxicity at 10 µM was 5.48%. Next, `Cc1cc(CN2CC[C@H]3C[C@H](C)O[C@@H]3C2)no1`: -1.42%; `COc1ccc(CN2CCCC(N3CCCC3)C2)cc1Cn1cncn1` (stereo not given): 7.33%; `C[C@@H]1CN(c2nc3c(cc2C(N)=O)CCC3)C[C@@]1(O)C1CCC1`: -3.98%.

With `COC(=O)CNC(=O)C1(N(C)Cc2ccccc2)Cc2ccccc2C1`, the cytotoxicity at 10 µM turned out to be 3.82%.

As to `CC1=C(CCN2C[C@H](O)[C@@H](N3CCOCC3)C2)C(C)(C)CCC1`, the cytotoxicity at 10 µM is -0.128%. With `CN(CCc1ccccc1)C(=O)c1cc(CN2CCC(O)CC2)on1` the figure was -2.92%.

Consider `CN[C@@H](C)C(=O)N(Cc1cccc(C)c1)Cc1ccccc1OC`, for which the cytotoxicity at 10 µM was -39.5%.

Regarding `CC(C)C1CN(c2cnccn2)CCC(=O)N1Cc1ccc(F)cc1` (stereo not given), the cytotoxicity at 10 µM came to 3.67%. Next, `CC(C)=CCN1CCN(C(=O)CSc2ccccn2)[C@H]2CS(=O)(=O)C[C@H]21`: 4.97%. Next, `Cc1c[nH]c(C(=O)N2CCC(c3nnc(CN(C)CCO)n3C)CC2)c1`: -3.52%; `C[C@@H]1CN(C(=O)CCCn2nnc(-c3ccc(F)cc3)n2)C[C@]1(C)O`: 14.2%; `O=C(NCC(F)(F)F)C(c1cccnc1)N1CCCC1` (stereo not given): 2.26%.

As for `Cc1cc(C)n(C2CN(c3nc(N)nc4c3CCCC4)C2)n1`, the cytotoxicity at 10 µM is -44.4%. In the case of `CCCn1ccnc1-c1nccn1CCN(C)C`, the cytotoxicity at 10 µM is -1.04%. With `Cn1ccnc1-c1ccc(NCCC2COc3ccccc3O2)nn1` (stereo not given) the figure was 9.56%. Next, `CCc1oc(C(=O)NCCc2nc(C(=O)O)cs2)cc1CN1CCCC1`: 19.3%; `CCC(C)Nc1ccc(-c2nc(-c3cccc(OC)c3OC)no2)cn1` (stereo not given): 24.8%. As to `CC(C)CCn1cc(C(C(=O)O)N2CCCN(C3CCCC3)CC2)cn1` (stereo not given), the cytotoxicity at 10 µM is -5.84%. With `CNS(=O)(=O)c1ccc(CN2CCCN(CC(C)C)CC2)cc1` the figure was 4.03%; with `COCCCN1CC2(CCC1=O)CCN(Cc1cc(C)no1)CC2`, 4.08%; with `Cc1c(C(=O)N2CCC3(CCC(=O)N(CCN(C)C)C3)CC2)ccn1C`, -4.06%. With `CS(=O)(=O)c1ccc(CN2CCCCC2c2cccc(F)c2)cc1` (stereo not given) the figure was -17.4%. With `Cn1cc(CN2CCC(CCC(=O)Nc3ccccc3Cl)CC2)cn1` the figure was -2.98%. For `Cc1nccn1CCC1CCN(C(=O)C2CC3(CCNCC3)CN2)CC1` (stereo not given), the cytotoxicity at 10 µM is -1.64%. Next, `O=C(O)C1(Oc2ccc3ccccc3c2)CCN(c2ccncc2)CC1`: 0.542%; `COC1CCCN(C2CCN(c3cccc(-c4csc(C)n4)c3)CC2)C1` (stereo not given): 0.929%. With `CC(=O)NCC(=O)N1Cc2c(-c3cccc(C)c3)nc(N)nc2C1C` (stereo not given) the figure was 7.66%. Take `Cc1ccc(-c2ccnc(NC(C)c3n[nH]c(C)n3)n2)c(C)n1` (stereo not given): the cytotoxicity at 10 µM is 2.83%. In the case of `Cc1c(Cn2c(=O)cnc3ccccc32)cnn1C`, the cytotoxicity at 10 µM was -0.473%.

With `Nc1cc(O)nc(CCNC(=O)CC[C@@H]2CCCN3CCCC[C@H]23)n1`, the cytotoxicity at 10 µM was -1.89%. `CCCC1(CO)CCCN(C(=O)CCCn2nc(C)cc2C)C1` (stereo not given): the cytotoxicity at 10 µM was -9.53%. For `CC(C)(C)OC(=O)NC1CCCN(Cc2cccc(O)c2)C1` (stereo not given), the cytotoxicity at 10 µM was -45.3%.

Turning to `CCn1cc(CN2CCCN(C3Cc4ccccc4C3)CC2)c(C)n1`, the cytotoxicity at 10 µM is -10.9%. With `O=C(N[C@H]1COC[C@@H]1N1CCCC1)c1csc(-c2cccs2)n1` the figure was 9.71%; with `CN(Cc1cc[nH]n1)C(=O)c1cccc(CCC(C)(C)O)c1`, -0.0174%; with `Cc1ccc(=O)n(CC2(O)CCN(Cc3ccsc3)CC2)n1`, 0.642%. Turning to `O=C(CN1CCOC(Cn2cncn2)C1)NCc1cccs1` (stereo not given), the cytotoxicity at 10 µM is -10.2%.

Take `COc1cccc(S(=O)(=O)NC(=O)COC2CCCC2)c1`: the cytotoxicity at 10 µM was -7.1%.

Take `CCc1nc(C2CCCN2CC(=O)Nc2nncs2)no1` (stereo not given): the cytotoxicity at 10 µM was -9.47%. Next, `Cn1ccnc1CN1CCN(Cc2ccccc2C#N)CC1`: -3.83%; `Cc1cnn(CC2CCCN2C(=O)c2ccc(C(N)=O)cn2)c1` (stereo not given): -4.64%.

In the case of `O=C(Cn1cnc(NC(=O)CC2CCCC2)n1)NCc1ccccc1`, the cytotoxicity at 10 µM was -4.1%.

Turning to `Cc1noc2ncc(C(=O)N3CCCC3c3ccncc3)cc12` (stereo not given), the cytotoxicity at 10 µM was -5.66%. Next, `Cc1cc(NC(=O)NCC(C)N2CCc3ccccc32)no1` (stereo not given): -6.34%. Next, `CN(C)C(=O)[C@H]1C[C@@H]2CCN(Cc3ccoc3)C[C@@H]2O1`: -99.7%. As for `CCCN1CC[C@@H]2[C@@H](CO[C@H]2CNC(=O)c2nccn2C)C1`, the cytotoxicity at 10 µM was -111%.

For the compound `CC(C)c1cc(C(=O)NCC2CCCN(C(C)C)C2)n(C)n1` (stereo not given), the cytotoxicity at 10 µM was -1.75%.

As for `c1ccc(CCNc2cccc(C3CCCNC3)n2)cc1` (stereo not given), the cytotoxicity at 10 µM is -3.18%. Turning to `CN(C)S(=O)(=O)N1CC[C@]2(C[C@H](Oc3ncccc3F)CO2)C1`, the cytotoxicity at 10 µM came to 2.47%. Next, `Nc1cnn(CC(=O)N2CCCCC2)c1`: -3.15%.

With `CCN(C)c1ncnc2c1CCN(Cc1ccc(OC)cc1)CC2`, the cytotoxicity at 10 µM came out at 9.88%. With `NC1(c2nc(C(F)(F)F)cc(=O)[nH]2)CCCCC1` the figure was 11%. As to `CCC(=O)N1CCC[C@]2(C(=O)N(C)C)CN(c3ccccn3)C[C@@H]2C1`, the cytotoxicity at 10 µM was determined as 11.5%.

As to `O=c1cc(CN2C[C@@H]3CC[C@H]2CN(Cc2ccccc2)C3)[nH]c(=O)[nH]1`, the cytotoxicity at 10 µM was determined as 8.89%.
